Laboratory results taken from ChEMBL document CHEMBL1671641, “1,5-benzodiazepines, a novel class of hepatitis C virus polymerase nonnucleoside inhibitors” (Antimicrob Agents Chemother, 2008).
The source made the active and inactive calls. The rule behind the calls is not given here.

Legend:
[1] = tested on: Hepatitis C virus; assay: Inhibition of Hepatitis C virus 1b J4 recombinant NS5B Cdelta 21 RNA dependent RNA polymerase mediated formation of first phosphodiester bond during the polymerization reaction at 10 uM after 60 mins; details: Hepatitis C virus subtype 1b
Procedure, shortened: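 Buffer was 50 mM HEPES pH 7.5, 5 mM MgCl2, 5 mM MnCl2, 10 mM KCl, 1 mM DTT, at room temperature. In the time course, incubation was lengthened with inhibitor held at 10 μM. Products were phenol-extracted, ethanol-precipitated, denatured 3 min at 95°C, run on 8 M urea–20% polyacrylamide gels, and imaged.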

[2] = tested on: Hepatitis C virus; assay: Ratio of EC50 for Hepatitis C virus 796 infected in HuH7 cells to EC50 for Hepatitis C virus 796 harboring NNI C316Y mutant site in NS5B infected in HuH7 cells; format: functional, Hepacivirus hominis, Huh-7
Procedure, shortened: (§1)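 NS5B NNI-site mutations were introduced into the genotype 1b ET subgenomic luciferase replicon by site-directed mutagenesis. RNA was made by in vitro transcription and tested in a transient-replication assay.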

[3] = Inhibition of Gamma-aminobutyric acid type-A (GABAA) receptor by radioligand binding assay
Procedure, shortened: (§2)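 Radioligand binding assays for the GABA-A central BZD receptor and the peripheral BZD receptor were run as a single experiment in duplicate.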

[4] = Cytotoxicity against human HuH7 cells after 5 days by resazurin assay; format: cell-based, Huh-7; details: HuH7 cells
Procedure, shortened: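 Subconfluent HCV 1b subgenomic replicon cells, 500 per well and grown without G418, were incubated for 5 days with eight serial fourfold compound dilutions. Viability was read by resazurin. Values are means ± SD from two to eight independent experiments in quadruplicate.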

[5] = tested on: Hepatitis C virus; assay: Antiviral activity against Hepatitis C virus 1b infected in human HuH7 cells assessed as inhibition of viral replication after 3 days by luciferase reporter assay; format: functional, organism-based, Hepacivirus hominis, genotype 1b, Huh-7; details: huh-7
Procedure, shortened: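 HCV 1b subgenomic luciferase reporter replicon (clone ET) cells, 2,500 per well, were exposed to a nine-point 1/4 dilution series for 3 days. Replication was read as luciferase activity. Values are means ± SD from 2 to 23 independent experiments run in quadruplicate.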

[6] = tested on: Hepatitis C virus; assay: Ratio of EC50 for Hepatitis C virus 796 infected in HuH7 cells to EC50 for Hepatitis C virus 796 harboring NNI Y448A mutant site in NS5B infected in HuH7 cells; format: functional, Hepacivirus hominis, Huh-7; procedure, shortened: as §1
[7] = Cytotoxicity against CMV-Luc transfected human HuH7 cells after 5 days; format: cell-based, Huh-7; details: huh-7, 120 h, 120 h
[8] = tested on: Hepatitis C virus; assay: Inhibition of Hepatitis C virus 1b J4 recombinant NS5B Cdelta 21 RNA dependent RNA polymerase overexpressed in Escherichia coli BL21 (DE3) assessed as [alpha-33P]UTP incorporation by RdRp primer-independent transcription assay; parameters: species or system Hepatitis C virus subtype 1b
Procedure, shortened: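 De novo (primer-independent) RdRp assay: 190 nM NS5BΔ21 (1b J4) with 86 nM HCV 3′ UTR template RNA, 0.5 mM each ATP/GTP/CTP, 10 μM UTP plus [α-³³P]UTP, in 20 mM Tris-HCl pH 7.5, 1 mM DTT, 5 mM MgCl₂, 20 mM NaCl. Incubated 2 h at room temperature, stopped with EDTA/tRNA, TCA-precipitated on filters, and scintillation-counted. Quadruplicate.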

[9] = tested on: Hepatitis C virus; assay: Ratio of EC50 for Hepatitis C virus 796 infected in HuH7 cells to EC50 for Hepatitis C virus 796 harboring NNI M423T mutant site in NS5B infected in HuH7 cells; format: functional, Hepacivirus hominis, Huh-7; procedure, shortened: as §1
[10] = Cytotoxicity against human HEK293T cells after 72 hrs by resazurin assay; format: cell-based, HEK-293T
Procedure, shortened: (§3)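 Cells were tested against eight serial fourfold dilutions for 72 h, at 3,000 cells/well for HEK293T and 4,000 cells/well for HepG2. Viability was read by resazurin staining. Values are means ± SD from two to eight independent experiments in quadruplicate.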

[11] = Cytotoxicity against human MT4 cells after 3 days by ATPLite assay; format: cell-based; details: MT4 cells
Procedure, shortened: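 MT4 cells, 5,000 per well, were incubated 3 days at 37°C with eight serial fourfold compound dilutions. Cytotoxicity was read as intracellular ATP by ATPlite 1step luminescence. Values are means ± SD from two to eight independent experiments in quadruplicate.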

[12] = Cytotoxicity against human HepG2 cells after 72 hrs by resazurin assay; format: cell-based; details: HepG2 cells; procedure, shortened: as §3
[13] = target: Translocator protein (Homo sapiens, UniProt P30536); assay: Inhibition of peripheral benzodiazepine BZD receptor by radioligand binding assay; procedure, shortened: as §2
[14] = tested on: Hepatitis C virus; assay: Ratio of EC50 for Hepatitis C virus 796 infected in HuH7 cells to EC50 for Hepatitis C virus 796 harboring NNI H95R mutant site in NS5B infected in HuH7 cells; format: functional, Hepacivirus hominis, Huh-7; procedure, shortened: as §1
[15] = tested on: Hepatitis C virus; assay: Ratio of EC50 for Hepatitis C virus 796 infected in HuH7 cells to EC50 for Hepatitis C virus 796 harboring NNI P495L mutant site in NS5B infected in HuH7 cells; format: functional, Hepacivirus hominis, Huh-7; procedure, shortened: as §1
[16] = tested on: MT4; assay: Cytotoxicity against LTR-Luc transfected human MT4 cells […] after 3 days by ATPLite assay; format: cell-based; details: mt4, 72 h, 72 h
[17] = tested on: Hepatitis C virus; assay: Inhibition of Hepatitis C virus 1b J4 recombinant NS5B Cdelta 21 RNA dependent RNA polymerase overexpressed in Escherichia coli BL21 (DE3) by RdRp primer-dependent transcription assay; parameters: species or system Hepatitis C virus subtype 1b
[18] = tested on: Hepatitis C virus; assay: Ratio of EC50 for Hepatitis C virus 796 infected in HuH7 cells to EC50 for Hepatitis C virus 796 harboring NNI M414Q mutant site in NS5B infected in HuH7 cells; format: functional, Hepacivirus hominis, Huh-7; procedure, shortened: as §1

Translocator protein, sequence (P30536 whole entry): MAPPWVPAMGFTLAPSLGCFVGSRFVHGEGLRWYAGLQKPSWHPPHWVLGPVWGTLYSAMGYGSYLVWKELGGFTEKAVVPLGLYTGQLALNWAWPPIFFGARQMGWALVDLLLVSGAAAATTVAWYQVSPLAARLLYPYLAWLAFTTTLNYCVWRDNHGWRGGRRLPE

SMILES | inhibition [1] | fold change (FC) [2] | IC50 [3] [µM] | CC50 at 120 h [4] [µM] | EC50 [5] [µM] | fold change (FC) [6] | CC50 [7] [µM] | IC50 [8] [µM] | fold change (FC) [9] | CC50 at 72 h [10] [µM] | CC50 at 72 h [11] [µM] | CC50 at 72 h [12] [µM] | IC50 [13] [µM] | fold change (FC) [14] | fold change (FC) [15] | CC50 [16] [µM] | IC50 [17] [µM] | fold change (FC) [18]
CC(=O)N1c2ccccc2NC2=C(C(=O)CC(C)(C)C2)C1c1ccc(OCc2ccccc2)c(Cl)c1 (single isomer, unassigned; 4a) | Active |  |  |  |  |  |  |  |  |  |  |  |  |  |  |  |  | 
CC(=O)N1c2cccc(O)c2NC2=C(C(=O)CC(C)(C)C2)C1c1ccc(OCc2ccccc2)cc1Cl (single isomer, unassigned; 7a) |  | 10 | > 30 | 46.2 | 1.2 | 10 | 12.8 | 0.05 | 10 | > 25 | 56.5 | 31.2 | > 30 | 10 | 10 | 16.2 | 0.05 | 10
